The results in this text go back to article PMC6096382 (Theranostics, 2018).

The assay relates to human sural nerve. It is filed as binding. Conditions: topical 100 µM on human nerve sections from multiple patients. The essentials:
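Human peripheral nerve from nerve-resection patients, cut as 10 µm unfixed sections, humidified 30 min. Test compound in 0.5X HBSS applied topically and incubated 30 min in a humidified chamber. Carboxyfluorescein served as the free-dye control. Sections were washed twice with 0.5X HBSS and once with PBS, then coverslipped and imaged at once on a dissecting scope or confocal (488 nm excitation, 515/25 nm emission, 10x air objective).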

As to carboxyfluorescein, the “binding of free dye control to human nerve” value is on record as “only weak non-specific binding”.
